Screens deposited in PubChem BioAssay by several laboratories.
This is a sample that favours compounds with a hit; in the whole collection about 5.9% have one here.
Pyk2 oligo antag: antagonists of human Pyk2 oligomerization; Q14289; Q293 cells, Pyk2 FERM NanoBiT luminescence; hits give low values; z-score (the deposit names both 25 µM and 10 µM); 99,000 tested, 0.83% active; AID 1347419;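 active = Z-score of -3 or lower, scaled per plate to the spread of control and sample wells; inactive = z-score above -3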;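 note: negative z-score means lost luminescence so less FERM oligomerization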
Target sequence (Q14289 whole entry, looked up): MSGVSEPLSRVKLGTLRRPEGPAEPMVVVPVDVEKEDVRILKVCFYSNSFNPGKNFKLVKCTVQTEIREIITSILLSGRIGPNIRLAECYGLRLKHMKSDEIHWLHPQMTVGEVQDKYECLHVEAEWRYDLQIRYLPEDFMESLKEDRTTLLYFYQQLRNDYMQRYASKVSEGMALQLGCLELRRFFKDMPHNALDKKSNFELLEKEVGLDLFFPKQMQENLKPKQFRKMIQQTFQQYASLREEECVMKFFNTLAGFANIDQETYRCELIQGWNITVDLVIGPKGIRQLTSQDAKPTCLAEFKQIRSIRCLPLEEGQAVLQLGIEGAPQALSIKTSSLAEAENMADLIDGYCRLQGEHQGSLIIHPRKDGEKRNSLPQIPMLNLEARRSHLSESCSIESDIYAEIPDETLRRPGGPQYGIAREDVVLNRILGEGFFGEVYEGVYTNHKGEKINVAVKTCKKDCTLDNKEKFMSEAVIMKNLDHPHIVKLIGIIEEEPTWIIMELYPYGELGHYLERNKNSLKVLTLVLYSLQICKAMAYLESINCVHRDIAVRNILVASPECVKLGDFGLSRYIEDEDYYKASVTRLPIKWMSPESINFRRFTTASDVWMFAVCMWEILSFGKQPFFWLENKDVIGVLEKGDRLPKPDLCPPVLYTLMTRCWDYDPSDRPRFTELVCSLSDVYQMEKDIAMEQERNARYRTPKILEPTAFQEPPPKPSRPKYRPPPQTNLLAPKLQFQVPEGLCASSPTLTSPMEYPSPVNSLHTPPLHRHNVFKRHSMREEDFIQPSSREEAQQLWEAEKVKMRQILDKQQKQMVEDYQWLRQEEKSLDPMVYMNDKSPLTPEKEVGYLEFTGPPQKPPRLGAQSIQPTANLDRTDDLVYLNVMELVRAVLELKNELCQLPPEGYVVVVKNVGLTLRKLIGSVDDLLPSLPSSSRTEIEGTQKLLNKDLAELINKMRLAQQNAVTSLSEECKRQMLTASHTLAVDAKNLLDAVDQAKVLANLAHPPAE
Jurkat tox 60K: cytotoxic compounds reducing Jurkat cell viability; Jurkat E6.1 viability, ATP luminescence, 48 h; inhibition, % at 4 µM; 56,000 tested, 1.2% active; AID 463;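 active = inhibition above the mean inhibition of all tested compounds plus 3 SD, cut at about 28% in these data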
H69AR inhibit: growth inhibitors of human H69AR lung tumor cells; H69AR lung tumor viability, ATP luminescence, 72 h; hits give low values; viability, % at 10 µM; 85,000 tested, 6% active; AID 598;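 active = viability at or below 40%; inactive = viability above 40%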;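 note: multidrug resistant small cell line overexpressing MRP-1 efflux transporter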
Fibroblast inh: blocks proliferation of human lung fibroblasts | LL 47 human lung fibroblast viability, ATP luminescence; hits give low values | viability, % at 10 µM | 85,000 tested, 1.1% active;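 active = viability at or below 50% in the single dose screen; inactive = viability above 50%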;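 note: compound exposure lasted 72 h before the ATP readout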
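material = human LL 47 lung fibroblast cells | dosing = compounds added from tenfold dosing solution, 0.1% DMSO final | timing = overnight cell rest, 72 h compound treatment at 37 °C | measured by = CellTiter-Glo luminescence measuring cellular ATP | evaluation = % viability versus median cells-only luminescence | control set = cell-only wells, no compound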
MT1-MMP txn act: activates MT1-MMP transcription; HT1080 MT1-MMP promoter luciferase reporter, luminescence, overnight; hits give high values; activation factor at 10 µM; 86,000 tested, 0.16% active; AID 750;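 active = activation factor of at least 2 for MT1-MMP transcription at 10 µM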
HUVEC inhibit: human endothelial cell proliferation inhibition. HUVEC proliferation, CellTiter-Glo luminescence, 72 h; hits give low values. viability, % at 10 µM (by protocol). 86,000 tested, 1.1% active;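 active = viability at or below 30%; inactive = viability above 30%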
Large screens that a line does not name were inactive.

COc1ccccc1N1CCN(S(=O)(=O)c2ccc(Cl)s2)CC1	none
COc1ccc(NCC(=O)N/N=C/C=C\c2ccccc2)cc1	none (no result: Jurkat tox 60K, H69AR inhibit, Fibroblast inh, MT1-MMP txn act, HUVEC inhibit)
COc1ccc2nc(Nc3nc(CSc4nnnn4-c4ccccc4)cc(=O)[nH]3)nc(C)c2c1	H69AR inhibit 1.7, HUVEC inhibit 3.0 (no result: Jurkat tox 60K)
COc1cc2c(cc1OC)C1(Nc3c-2c(-c2ccccc2)nn3-c2ccccc2)C(=O)Nc2ccccc21 (centres undefined)	Pyk2 oligo antag -3.2 (no result: Jurkat tox 60K)
CC1(C)CC(=O)C2=C(C1)c1c(ccc3ccccc13)NC2c1ccc(Br)o1 (centres undefined)	H69AR inhibit 33 (no result: Jurkat tox 60K)
CCC(=O)N/C(=N/c1nc(C)cc(C)n1)Nc1cccc(OC)c1	none (no result: Jurkat tox 60K, MT1-MMP txn act)
CCOc1ccc(S(=O)(=O)Nc2ccccc2SC)cc1	H69AR inhibit 31 (no result: Jurkat tox 60K)
CC1CC(C)CN(C(=O)c2ccc3c(=O)n(Cc4ccc5c(c4)OCO5)c(=S)[nH]c3c2)C1 (centres undefined)	none (no result: Jurkat tox 60K)
CCOC(=O)c1c(-c2ccccc2)oc2ccc(OC(C)=O)cc12	none (no result: Jurkat tox 60K)
CCOC(=O)CSc1nc2ccc(C)cc2cc1C#N	none (no result: Jurkat tox 60K)
COc1ccc(N2CCn3c2nc2c3c(=O)n(CCCc3ccccc3)c(=O)n2C)c(OC)c1	Jurkat tox 60K 50
COCCCn1c(N)c(-c2nc3ccccc3n2C)c2nc3ccccc3nc21	none (no result: Jurkat tox 60K)
CCOC1(OCC)N=C(N)C2(C#N)C(c3ccc(NC(C)=O)cc3)C12C#N (centres undefined)	none
Cc1ccccc1Cn1c(=N)n(CC(=O)c2ccco2)c2ccccc21	none
O=C(c1ccco1)N1CCN(CC2CC3C=CC2C3)CC1 (centres undefined)	none
Cn1c(=O)c2c(nc(NCCCO)n2CCc2ccccc2)n(C)c1=O	none (no result: Jurkat tox 60K)
COc1ccc(S(=O)(=O)N(CC(=O)N/N=C/c2cccs2)c2cc(C)cc(C)c2)cc1OC	Pyk2 oligo antag -3 (no result: Jurkat tox 60K, H69AR inhibit, Fibroblast inh, MT1-MMP txn act, HUVEC inhibit)
COC(=O)[C@@H]1C[C@@H]2CC[C@@H](O)C[C@@H]2N1Cc1ccc(-c2ccccc2)cc1	none (no result: Pyk2 oligo antag, Jurkat tox 60K, H69AR inhibit, Fibroblast inh, HUVEC inhibit)
CCCCCCn1c(NCC)nc2c1c(=O)n(C)c(=O)n2C	Jurkat tox 60K 78
CCCCN(C)S(=O)(=O)c1ccc(C(=O)Nc2nnc(CSC)o2)cc1	Jurkat tox 60K 53 (no result: H69AR inhibit, Fibroblast inh, HUVEC inhibit)
CCCOc1ccccc1-n1sc2c(c1=S)-c1cc(OC)cc3c1N(C(=O)C3=O)C2(C)C	H69AR inhibit 1.5 (no result: Jurkat tox 60K)
O=S(c1ccc2ccccc2c1)c1cnns1 (centres undefined)	none (no result: Jurkat tox 60K, H69AR inhibit, Fibroblast inh, MT1-MMP txn act, HUVEC inhibit)
COc1ccc(-c2c(C)nn3c(N4CCC(C(=O)NCCN(C)C)CC4)cc(C)nc23)cc1OC	H69AR inhibit 30
CCC(=O)OCCNc1cc(Sc2nc3ccccc3s2)c2nonc2c1[N+](=O)[O-]	H69AR inhibit 1.3, Fibroblast inh 3.7 (no result: Jurkat tox 60K)
Cn1c(-c2ccc3c(c2)OCO3)cnc1NCc1cccc(Cl)c1	H69AR inhibit 33
COc1ccc(S(=O)(=O)N(CC(=O)N/N=C/c2cccs2)c2ccc(C)cc2)cc1OC	none (no result: Jurkat tox 60K, H69AR inhibit, Fibroblast inh, MT1-MMP txn act, HUVEC inhibit)
CCCCC(=O)Nc1sc2c(c1C(=O)OCC)CCC(C=O)=C2Cl	Pyk2 oligo antag -3.04 (no result: Jurkat tox 60K, H69AR inhibit, Fibroblast inh, MT1-MMP txn act, HUVEC inhibit)
CCOCCn1c(N2CCN(c3ccccc3)CC2)nc2c1c(=O)n(C)c(=O)n2C	none (no result: Jurkat tox 60K)
COCCn1c(=S)[nH]c2cc(C(=O)NCCCN3CCOCC3)ccc2c1=O	none (no result: Jurkat tox 60K)
CCOc1ccc2cc(C#N)c(SCC(=O)N3CCOCC3)nc2c1	none
Cc1cc(C)nc(NC2=NCCN2C(=O)Nc2ccc(Cl)c(Cl)c2)n1	H69AR inhibit 22.2 (no result: Pyk2 oligo antag, MT1-MMP txn act)
COCc1cc(=O)[nH]c(Nc2nc(C)c3ccc(C)cc3n2)n1	none (no result: Pyk2 oligo antag, H69AR inhibit, Fibroblast inh, HUVEC inhibit)
CCCN(CCC)S(=O)(=O)c1ccc(NC(=O)Cc2cccs2)cc1	none (no result: Jurkat tox 60K)
N#CC1=C(N)Oc2cc(N)ccc2C1c1ccc(F)cc1 (centres undefined)	H69AR inhibit 14.3 (no result: Jurkat tox 60K)
O=C(COc1ccc2c(c1)CCC2)N1CCN(c2ccccc2F)CC1	none (no result: Jurkat tox 60K, H69AR inhibit, Fibroblast inh, MT1-MMP txn act, HUVEC inhibit)
CCCSc1nsc(NC(=O)C(c2ccccc2)c2ccccc2)n1	Pyk2 oligo antag -3.1, H69AR inhibit 18 (no result: Jurkat tox 60K, MT1-MMP txn act)
CCN(CC)S(=O)(=O)c1ccc2c(c1)C(=NO)c1cc(S(=O)(=O)N(CC)CC)ccc1-2	Pyk2 oligo antag -3, H69AR inhibit 2.6, Fibroblast inh 38, HUVEC inhibit 4.3 (no result: Jurkat tox 60K)
CCCc1nn(C)c2c1C(c1cccnc1)C(C#N)=C(N)O2 (centres undefined)	none (no result: Jurkat tox 60K)
Cc1cc(NC(=O)CN2CCc3ccccc3C2)nc2c1c(=O)oc1ccccc12	H69AR inhibit 28 (no result: Pyk2 oligo antag, MT1-MMP txn act)
CCOC(=O)c1sc(NC(=O)c2c(C)nn(Cc3ccccc3)c2C)cc1C	H69AR inhibit 13
O=S(=O)(c1cc(-c2nnc(-c3ccc(Br)cc3)o2)ccc1Br)N1CCCCCC1	H69AR inhibit 28.7 (no result: Jurkat tox 60K)
CC1(CC(=O)O)C(=O)N=C2C=CC=CN21 (centres undefined)	none
Cc1ccc(C(C)C)c(OCC(=O)Nc2ccccc2N2CCN(C)CC2)c1	H69AR inhibit 34.6
CC1(C)Cc2nc3sc4c(SCC(=O)NCc5ccco5)ncnc4c3cc2CO1	Jurkat tox 60K 78, H69AR inhibit 26
CCc1nc(N2CCN(C(=O)c3ccco3)CC2)c2oc3ccccc3c2n1	H69AR inhibit 22
COc1ccc(N2CCN(c3nc4c(c(=O)[nH]c(=O)n4C)n3CCCc3ccccc3)CC2)cc1	none (no result: Pyk2 oligo antag, Jurkat tox 60K, H69AR inhibit, Fibroblast inh, HUVEC inhibit)
CC(=O)Nc1nc(C)c(-c2csc(Nc3ccc(O)cc3)n2)s1	H69AR inhibit 7.2, Fibroblast inh 47
CCc1nnc(NC(=O)c2ccc(S(=O)(=O)N(CC)CC)cc2)s1	none (no result: Pyk2 oligo antag)
Cc1ccc(C2c3c(-c4ccccc4O)n[nH]c3C(=O)N2Cc2ccncc2)cc1 (centres undefined)	Jurkat tox 60K 86, H69AR inhibit 7.6
CC(=O)Nc1nc(C)c(-c2csc(Nc3cccc([N+](=O)[O-])c3)n2)s1	none (no result: Jurkat tox 60K, H69AR inhibit, Fibroblast inh, MT1-MMP txn act, HUVEC inhibit)
CN(C)S(=O)(=O)c1ccc2nc(NC(=O)c3cccs3)sc2c1	H69AR inhibit 29 (no result: Jurkat tox 60K)
CCOC(=O)c1c(NC(=O)Cn2nnc3ccccc32)sc2c1CCC(C)C2 (centres undefined)	none
O=C(CNc1cccc2ccccc12)N/N=C/C(Br)=C/c1ccccc1	H69AR inhibit 25 (no result: Jurkat tox 60K)
CCCc1nc2c(sc3nc4c(cc32)COC(C)(C)C4)c(=O)n1Cc1ccco1	none (no result: H69AR inhibit)
CCOc1ccccc1CN1C(=O)c2ccccc2C1C(=O)NC(C)CC (centres undefined)	none (no result: Jurkat tox 60K)
Cc1cc(-c2ccccc2)nc2cc(C(=O)N(Cc3ccccc3)Cc3ccccc3)nn12	H69AR inhibit 40, HUVEC inhibit 26 (no result: Jurkat tox 60K)
O=c1c2ccccc2nc2c3ccccc3c(N3CCOCC3)nn12	none (no result: Pyk2 oligo antag)
CCC(=O)N1CCN(c2cc3c(cc2F)c(=O)c(C(=O)O)cn3CC)CC1	none (no result: Pyk2 oligo antag)
O=C(Nc1cccc(Cl)c1)C1CCCN(S(=O)(=O)c2ccc(F)cc2)C1 (centres undefined)	H69AR inhibit 29 (no result: Jurkat tox 60K)
Cc1ccc(NC(=O)c2ccc(Cl)c(N3C(=O)C=CC3=O)c2)cc1	none (no result: Jurkat tox 60K, H69AR inhibit, Fibroblast inh, MT1-MMP txn act, HUVEC inhibit)
CC1CCCC(C)N1c1nnc(N)s1 (centres undefined)	none (no result: Pyk2 oligo antag)
CCOC(=O)C1CCCN(c2nc3ccccc3nc2C(C#N)C(=O)OCC)C1 (centres undefined)	none
CCCCN1C(=O)C(O)(CC(=O)c2ccccc2OC)c2ccccc21 (centres undefined)	none (no result: Pyk2 oligo antag)
COc1ccc(O)c(-c2cc(C(F)(F)C(F)F)nc(-c3ccccc3)n2)c1	H69AR inhibit 34 (no result: Jurkat tox 60K)
